OX1R antag-1 – blocks the human orexin 1 receptor. inhibition, % at 5 µM. AID 434989. CHO/OX1R cells, Fluo-8 calcium fluorescence, orexin A. 330,000 tested, 0.43% active. O43613;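 active means inhibition above its plate's threshold, mean inhibition of all tested compounds on the plate plus 3 SD, cut at about 37% in these data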
Target sequence (O43613 whole entry, looked up): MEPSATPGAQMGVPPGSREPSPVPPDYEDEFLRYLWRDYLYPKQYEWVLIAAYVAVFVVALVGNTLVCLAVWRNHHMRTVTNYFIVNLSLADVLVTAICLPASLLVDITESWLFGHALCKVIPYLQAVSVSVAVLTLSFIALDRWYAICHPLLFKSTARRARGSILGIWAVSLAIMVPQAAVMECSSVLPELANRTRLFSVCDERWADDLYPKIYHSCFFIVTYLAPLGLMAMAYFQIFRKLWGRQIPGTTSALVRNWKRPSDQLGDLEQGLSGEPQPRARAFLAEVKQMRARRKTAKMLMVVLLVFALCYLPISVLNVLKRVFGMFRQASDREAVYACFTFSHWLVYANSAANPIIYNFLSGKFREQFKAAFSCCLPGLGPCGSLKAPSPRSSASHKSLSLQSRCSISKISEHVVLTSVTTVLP
M1 PAM parental – M1 PAM counterscreen hit in parental CHO-K1 cells. ATP EC20, Fluo-8 calcium fluorescence; 0% at ATP EC20, 100% at ATP max. activation, % at 3 µM. 360,000 tested, 0.02% active. AID 602247;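 active means activation above the run cutoff, the mean activation of all test compounds plus 3 SD, cut at about 40% in these data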;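 further: peak over basal fluorescence ratio in a 140 s read after ATP addition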
OX1R antag-2 – antagonists of human orexin 1 receptor (OX1R); inhibition, % at 6.6 µM; 330,000 tested, 1.8% active; O43613; OX1R-expressing cells, FRET antagonist read-out; AID 485270; in the data active means inhibition mostly above about 38%, no sharp cut-off; inactive means mostly below about 40%
CHO parental Ca – signal in parental CHO cells, OX1R antagonist counter-screen | parental CHO-K1, ATP-induced calcium, Fluo-8 fluorescence | inhibition, % at 5.6 µM | 330,000 tested, 0.63% active | AID 463079;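 active means inhibition above that plate's mean sample inhibition plus 3 SD, cut at about 26% in these data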
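Measured by: calcium-sensitive Fluo-8 fluorescence / Test system: CHO parental line / Controls: ATP-challenged DMSO wells low, unchallenged DMSO wells high / Measure: % inhibition / Compound: single nominal dose of 5.6 µM per compound / Replicates: single well per compound, no replicates / Reagent: ATP as calcium-mobilizing challenge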
M1 ag parental – M1 agonist counterscreen hit in parental CHO-K1 cells; Fluo-8 calcium fluorescence; scaled to maximal ATP response, vehicle zero; activation, % at 3 µM; 360,000 tested, 0.48% active; AID 602248; in the data active means activation above about 15%;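 further: untransfected CHO-K1 host cells lacking M1 receptor as counterscreen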
CHO-K1 Ca antag – M1 antagonist counterscreen hit in parental CHO-K1 cells. inhibition, % at 3 µM. AID 602250. ATP-induced calcium, Fluo-8 fluorescence. 360,000 tested, 0.6% active;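 active means inhibition above a per-plate cutoff, the plate's mean sample inhibition plus 3 SD, cut at about 24% in these data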
Large screens that a line does not name were inactive. This is a sample that favours compounds with a hit; in the whole collection about 2.9% have one here.

COc1cccc(C=NNc2nc3ccccc3s2)c1OC	none (no result: OX1R antag-1, OX1R antag-2, CHO parental Ca)
CCCNc1ncc2c(=O)[nH][nH]c(=O)c2n1	none (no result: OX1R antag-1, OX1R antag-2, CHO parental Ca)
CC(NC(=O)c1cc([N+](=O)[O-])cc([N+](=O)[O-])c1)c1ccc(-n2ccnc2)cc1 (centres undefined)	OX1R antag-2 64
CN1C(=O)N(C)C2(c3ccccc3)NC(=O)NC12c1ccccc1 (centres undefined)	CHO-K1 Ca antag 29
COc1ccccc1Nc1nc(-c2cccnc2)cs1	OX1R antag-2 38.2
CC(=O)Nc1ccc2nc(NC(=O)c3cccs3)sc2c1	none
CC1CC(C)CN(C(=O)c2cccc(S(=O)(=O)NCc3ccccc3)c2)C1 (centres undefined)	none
CC(C)(C)c1ccc(NC(=O)Nc2ccc(F)cc2)cc1	OX1R antag-1 64.3, CHO parental Ca 62.0, M1 ag parental 16.4, CHO-K1 Ca antag 35.6
CCOc1ccc(-c2nnc(-c3cccs3)o2)cc1	none
CNc1nc(N/N=C/c2cc([N+](=O)[O-])ccc2F)nc(Nc2ccccc2)n1	none (no result: OX1R antag-1, OX1R antag-2, CHO parental Ca)
CN1CCS/C1=C/C=C1/SC(=S)N(Cc2ccccc2)C1=O	none
O=C(COc1cccc2ccccc12)Nc1ccc(Cl)cc1C(=O)O	none
CCO/C(C)=N/n1c2nc3ccccc3nc2c2c(=O)n(CC(C)C)c(C)nc21	OX1R antag-2 73
Cc1ccsc1C1C2=C(CCCC2=O)Nc2ncnn21 (centres undefined)	CHO-K1 Ca antag 30.9
O=C(CSc1cn(CCNC(=O)c2cccs2)c2ccccc12)NCC1CCCO1 (centres undefined)	none
O=C(CSCC(=O)N1CCCc2ccccc21)Nc1nc(-c2ccccc2)cs1	OX1R antag-2 33
Oc1c(I)cc(Cl)c2cccnc12	OX1R antag-1 49, OX1R antag-2 61, CHO parental Ca 41
O=[N+]([O-])c1ccc(N2CCN(C(=S)Nc3ccc(F)cc3F)CC2)cc1	CHO-K1 Ca antag 24
O=[N+]([O-])c1ccc(S(=O)(=O)NCCN2CCOCC2)cc1	OX1R antag-2 43
Cc1ccc(S(=O)(=O)Nc2ccccc2N2CCOCC2)cc1	none
Cn1c(=O)c(C(=O)c2ccccc2)nc2ccccc21	none
Cc1noc(C)c1C(=O)N1CCC1(C)C(=O)NS(=O)(=O)c1cccc(Cl)c1 (centres undefined)	none (no result: OX1R antag-1, OX1R antag-2, CHO parental Ca)
CCOC(=O)c1c(-c2ccccc2)csc1NC(=O)c1ccc(S(=O)(=O)N2CC(C)OC(C)C2)cc1 (centres undefined)	none
Cc1c(C(=O)OCc2nc3ccsc3c(=O)[nH]2)oc2ccccc12	OX1R antag-2 48.9
O=c1c2cc(F)ccc2sn1-c1ccc(F)cc1	OX1R antag-2 32
COc1ccccc1CNS(=O)(=O)c1ccc(-c2cc(C)no2)cc1	OX1R antag-2 66.3
Cc1cc(C)n2nc(C(=O)N/N=C/c3cccs3)nc2n1	OX1R antag-2 35
Cc1ccc2nc3c(cc(C(N)=S)c(=N)n3CCCOC(C)C)c(=O)n2c1	OX1R antag-2 47
CCOCCCNC(=O)CCC(=O)NNc1nc2ccccc2c2nc(-c3ccccc3)nn12	OX1R antag-2 53
O=C(Oc1c(Br)cc([N+](=O)[O-])cc1Br)c1cccnc1	OX1R antag-2 53
Cn1cncc1C#Cc1c(C=O)[nH]c2ccccc12	none
O=C(OCC(=O)N1CCOCC1)c1ccc(Cl)cc1[N+](=O)[O-]	none
CCCCCOc1ccc(NC(=O)C(=O)NCC2CCCN2CC)cc1 (centres undefined)	CHO-K1 Ca antag 25
O=C1NC(=S)S/C1=C\c1cc(Cl)cc(Cl)c1O	M1 ag parental 37 (no result: OX1R antag-1, OX1R antag-2, CHO parental Ca)
CC(=O)Nc1ccc(NC2=CC(=O)c3ccccc3C2=O)cc1	none
Clc1cccc(Cl)c1CON/C=N/c1ncnc2sccc12	none
COc1cc(NC(=O)CSCC(=O)Nc2cc(OC)cc(OC)c2)cc(OC)c1	OX1R antag-2 63 (no result: M1 PAM parental, M1 ag parental, CHO-K1 Ca antag)
CC(=NNc1nc2ccccc2s1)c1ncccn1	CHO-K1 Ca antag 27 (no result: OX1R antag-1, OX1R antag-2, CHO parental Ca)
O=C(CSCc1ccc(Cl)cc1)Nc1cc([N+](=O)[O-])ccc1O	OX1R antag-2 105
Cc1ccc(C(=O)N[C@H](C(=O)N2CCN(c3ccccc3F)CC2)C(C)C)cc1	none
CCC(C)c1ccc(NC(=S)NCCn2cc(Cl)cn2)cc1 (centres undefined)	CHO parental Ca 45
Cc1csc(=O)n1CC(=O)OCc1cccc2ccccc12	OX1R antag-2 45.9
Cc1cc(C(=O)N/N=C/c2ccc([N+](=O)[O-])s2)n[nH]1	OX1R antag-2 53.3
O=[N+]([O-])c1ccc(N2CCN(Cc3ccccc3)CC2)c2c1no[n+]2[O-]	M1 ag parental 19 (no result: OX1R antag-1, OX1R antag-2, CHO parental Ca)
O=C(N/N=C/C=C/c1ccccc1[N+](=O)[O-])c1cccnc1	OX1R antag-2 47
ON=C1c2ccccc2-c2cc(Br)ccc21	none (no result: OX1R antag-1, OX1R antag-2, CHO parental Ca)
CCC(c1ccccc1)c1noc(CCN(CC)CC)n1 (centres undefined)	none (no result: OX1R antag-1, OX1R antag-2, CHO parental Ca)
CCOC(=O)C1CCN(C(=O)c2cccc(S(=O)(=O)NCc3ccccc3)c2)CC1	none
CC(C)(C)OC(=O)C[C@@H]1C/C=C\C[C@H](CC(=O)N(CCO)Cc2ccccc2)C(=O)NC[C@@H](c2ccccc2)OC1=O	OX1R antag-2 54
N#C/C(=N\Nc1ccc(Cl)cc1)C(=O)c1ccccc1	OX1R antag-2 60, CHO-K1 Ca antag 31
O=C(CSc1cn(CCNC(=O)c2cccs2)c2ccccc12)NC1CCCCC1	OX1R antag-2 41
O=C(N/N=C/c1ccc(-c2ccc([N+](=O)[O-])cc2)o1)c1cccnc1	none
O=[N+]([O-])c1ccc(S(=O)(=O)NCCCc2ccccc2)cc1	none
CCOC(=O)c1c(-c2ccc(OC)cc2)csc1NC(=O)CNCc1ccco1	OX1R antag-2 46
COC(=O)c1cc(NC(=O)Nc2ccccc2)ccc1Cl	CHO parental Ca 49.0, M1 ag parental 15.9
O=S(=O)(Nc1cccc(S(=O)(=O)N2CCCC2)c1)c1ccc(Br)cc1	none (no result: OX1R antag-1, OX1R antag-2, CHO parental Ca)
O=C1CC(Sc2nnc(-c3ccccc3)o2)C(=O)N1c1ccccc1 (centres undefined)	none
Cc1ccc(NC(=O)CN(C)C(=O)COC(=O)[C@@H](NC(=O)c2ccccc2F)C(C)C)cc1	none
COc1ccc(NC(=O)CCNC(=O)Cn2ccc3ccccc3c2=O)cc1Cl	none
CCCC1NC(=O)c2cccnc2-n2c1nc1ccc(Cl)cc1c2=O (centres undefined)	none (no result: OX1R antag-1, OX1R antag-2, CHO parental Ca)
CCOC(=O)c1cc2c(OC)c(OC)ccc2c2[nH]cc(C#N)c(=O)c12	none (no result: OX1R antag-1, OX1R antag-2, CHO parental Ca)
O=c1cc(CSc2nnc(-c3cccs3)n2Cc2ccccc2)nc2sc3ccccc3n12	CHO parental Ca 52
Cc1cccc(NC(=O)CSCC(=O)N2CCN(c3cccc(C(F)(F)F)c3)CC2)c1	OX1R antag-2 30

Source: PubChem
